# Test results: ChEMBL document CHEMBL1143599, “Design, synthesis, and antiviral activity of adenosine 5'-phosphonate analogues as chain terminators against hepatitis C virus” (J Med Chem, 2005)
# Experiments:
# [1] = Cytotoxicity determined in Huh 7 cells; assay type: cell-based; settings: human
# How it was run: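 Huh7 cells; viability read by colorimetric MTT assay. CC50 taken as the concentration that cuts cell viability by 50%.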
# [2] = Effective concentration against Huh 7 cells; assay type: functional, cell-based, Homo sapiens
# How it was run: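 HCV subgenomic replicon cells with luciferase readout, seeded at 6000 cells/well, compound added right after seeding, 48 h incubation. Cells then lysed and luciferase activity in lysate measured. Replicon RNA reduction inferred from the luciferase drop; EC50 is the concentration giving 50% reduction of viral replication.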
EC50 [2] [µM],SMILES,CC50 [1] [µM]
200,Nc1ncnc2c1ncn2[C@@H]1O[C@H](CCP(=O)(O)O)[C@@H](O)[C@H]1O,> 300
25,CC(C)(C)C(=O)SCCOP(=O)(CC[C@H]1O[C@@H](n2cnc3c(N)ncnc32)[C@](C)(O)[C@@H]1O)OCCSC(=O)C(C)(C)C,30
65,Nc1ncnc2c1ncn2[C@@H]1O[C@H](OCP(=O)(O)O)[C@@H](O)[C@H]1O,> 300
30,Nc1ncnc2c1ncn2[C@@H]1C[C@H](OCP(=O)(O)O)[C@@H](O)[C@H]1O,300
35,C[C@@]1(O)[C@H](O)[C@@H](CCP(=O)(O)O)O[C@H]1n1cnc2c(N)ncnc21,> 300
